Assay results reported in ChEMBL document CHEMBL1153549 (Antimicrob Agents Chemother, 2008).
Values after ≈ are worked out from the molar mass of the structure shown. Active and inactive are the calls of the source. The rule behind the calls is not given here.

How the values were obtained:
Staphylococcus aureus [1] = assay: Antibacterial activity against methicillin-resistant Staphylococcus aureus ATCC 33591 by standard checkerboard method in presence of 0.2 to 1 mg/ml pulmonar surfactant; assay type: functional, organism-based
Summary of the method: (§1)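 Checkerboard combination of antibiotic with pulmonary surfactant (Survanta) by CLSI broth microdilution in cation-adjusted Mueller-Hinton broth. The top surfactant level was 1 mg/ml, a 25-fold dilution of Survanta. For daptomycin, the broth carried 50 mg/liter Ca2+.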

Streptococcus pneumoniae [2] = assay: Antibacterial activity against Streptococcus pneumoniae ATCC 49619 by standard checkerboard method in presence of 0.2 to 1 mg/ml pulmonar surfactant; assay type: functional, organism-based
Summary of the method: (§2)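 CLSI broth microdilution in cation-adjusted Mueller-Hinton broth combined with checkerboard of drug against pulmonary surfactant up to 1 mg/ml (25-fold dilution of Survanta); 50 mg/liter Ca2+ added for daptomycin only. Ratios of activity with vs without surfactant given as median and range of two separate experiments.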

Streptococcus pneumoniae [3] = assay: Antibacterial activity against Streptococcus pneumoniae ATCC 49619 by standard checkerboard method in presence of pulmonar surfactant and 50 mg/liter Ca2+; assay type: functional, organism-based; summary of the method: as §2
Staphylococcus aureus [4] = assay: Ratio of antibacterial activity against methicillin-resistant Staphylococcus aureus ATCC 33591 in presence of 1 mg/ml pulmonar surfactant and 50 mg/liter Ca2+ to antibacterial against methicillin-resistant Staphylococcus aureus ATCC 33591; assay type: functional
Summary of the method: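 Broth microdilution in cation-adjusted Mueller-Hinton broth (plus 50 mg/liter Ca2+ for daptomycin), with versus without 1 mg/ml pulmonary surfactant (Survanta). Reported as the median and range of activity ratios from two separate experiments.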

Staphylococcus aureus [5] = assay: Antibacterial activity against methicillin-resistant Staphylococcus aureus ATCC 33591 by standard checkerboard method in presence of pulmonar surfactant and 50 mg/liter Ca2+; assay type: functional, organism-based; summary of the method: as §1
Streptococcus pneumoniae [6] = assay: Ratio of antibacterial activity against Streptococcus pneumoniae ATCC 49619 in presence of 1 mg/ml pulmonar surfactant and 50 mg/liter Ca2+ to antibacterial against Streptococcus pneumoniae ATCC 49619; assay type: functional; summary of the method: as §2
[7] = Drug level in epithelial lining fluid of healthy human undergoing fiber-optic bronchoscopy at 10 mg/kg, iv once daily for 3 days measured at 8 hrs after start of infusion by validated liquid chromatography; assay type: ADME, organism-based; parameters: dose 10 mg/kg, route intravenous; conditions: read-out: Drug uptake
[8] = Plasma concentration in healthy human undergoing fiber-optic bronchoscopy at 10 mg/kg, iv once daily for 3 days measured at 12 hrs after start of infusion by validated liquid chromatography; assay type: ADME, organism-based; parameters: dose 10 mg/kg, route intravenous
[9] = Cmax in healthy human at 10 mg/kg, iv once daily for 3 days measured at 24 after start of infusion; assay type: ADME, organism-based; parameters: dose 10 mg/kg, route intravenous; conditions: in vivo
Summary of the method: (§3)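 Plasma from healthy adults given 10 mg/kg IV over 60 min daily for 3 days, sampled before infusions 1 and 3 and 1, 2, 4, 6, 8, 12, 24 h after the third; validated LC-MS/MS (LLOQ 0.25 μg/ml). Noncompartmental analysis: Cmax, Tmax, Cmin observed; AUC0-24 linear trapezoidal; kel by log-linear regression; t1/2 = 0.693/kel; CL = dose/AUC0-24.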

[10] = Drug level in epithelial lining fluid of healthy human undergoing fiber-optic bronchoscopy at 10 mg/kg, iv once daily for 3 days measured at 24 hrs after start of infusion by validated liquid chromatography; assay type: ADME, organism-based; parameters: dose 10 mg/kg, route intravenous; conditions: read-out: Drug uptake
Homo sapiens [11] = assay: Toxicity in healthy human at 10 mg/kg/day infused over 1 hr; assay type: organism-based; conditions: in vivo
Streptococcus pneumoniae [12] = assay: Antibacterial activity against […] Streptococcus pneumoniae; assay type: functional
Summary of the method: (§4)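 MICs by CLSI reference broth microdilution in cation-adjusted Mueller-Hinton broth. For daptomycin testing, the medium was supplemented with 50 mg/liter Ca2+.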

Homo sapiens [13] = assay: Toxicity in healthy human at 10 mg/kg, iv once daily for 3 days by clinical laboratory test; assay type: organism-based; parameters: dose 10 mg/kg, route intravenous; conditions: in vivo, 72 h
Summary of the method: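 Safety monitored by physical examinations, electrocardiographs and clinical laboratory tests (hematology, serum chemistry, urinalysis) at screening and specified times during 3 days of 10 mg/kg 1-h IV infusions.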

[14] = Ratio of drug level in alveolar macrophage to plasma of healthy human undergoing fiber-optic bronchoscopy at 10 mg/kg, iv once daily for 3 days measured at 12 hrs after start of infusion; conditions: alveolar macrophages / plasma
Homo sapiens [15] = assay: Toxicity in healthy human assessed as pulmonar inflammation at 10 mg/kg, iv once daily for 3 days; assay type: organism-based; parameters: dose 10 mg/kg, route intravenous; conditions: in vivo, 72 h
[16] = Terminal half life in healthy human at 10 mg/kg, iv once daily for 3 days measured at 24 after start of infusion; assay type: ADME, organism-based; parameters: dose 10 mg/kg, route intravenous; conditions: in vivo, read-out: beta t1/2 (converted); summary of the method: as §3
[17] = Cmin in healthy human at 10 mg/kg, iv once daily for 3 days measured at 24 after start of infusion; assay type: ADME, organism-based; parameters: dose 10 mg/kg, route intravenous; conditions: in vivo, read-out: Cmin; summary of the method: as §3
[18] = Plasma concentration in healthy human undergoing fiber-optic bronchoscopy at 10 mg/kg, iv once daily for 3 days measured at 24 hrs after start of infusion by validated liquid chromatography; assay type: ADME, organism-based; parameters: dose 10 mg/kg, route intravenous
Homo sapiens [19] = assay: Plasma protein binding in healthy human undergoing fiber-optic bronchoscopy at 10 mg/kg, iv once daily for 3 days; conditions: read-out: PPB (converted)
Staphylococcus aureus [20] = assay: Antibacterial activity against methicillin-resistant Staphylococcus aureus; assay type: functional
[21] = Drug level in alveolar macrophage of healthy human undergoing fiber-optic bronchoscopy at 10 mg/kg, iv once daily for 3 days measured at 24 after start of infusion by validated liquid chromatography; assay type: ADME, organism-based; parameters: dose 10 mg/kg, route intravenous; conditions: alveolar macrophages, read-out: Drug uptake
[22] = Mean residence time in healthy human at 10 mg/kg, iv once daily for 3 days measured at 24 after start of infusion; assay type: ADME, organism-based; parameters: dose 10 mg/kg, route intravenous; conditions: in vivo; summary of the method: as §3
[23] = Ratio of drug level in alveolar macrophage to plasma of healthy human undergoing fiber-optic bronchoscopy at 10 mg/kg, iv once daily for 3 days measured at 24 hrs after start of infusion; conditions: alveolar macrophages / plasma
Staphylococcus aureus [24] = assay: Antibacterial activity against methicillin-resistant Staphylococcus aureus ATCC 33591 by CLSI broth microdilution method; assay type: functional; summary of the method: as §4
[25] = Drug level in alveolar macrophage of healthy human undergoing fiber-optic bronchoscopy at 10 mg/kg, iv once daily for 3 days measured at 12 after start of infusion by validated liquid chromatography; assay type: ADME, organism-based; parameters: dose 10 mg/kg, route intravenous; conditions: alveolar macrophages, read-out: Drug uptake
[26] = Clearance at steady state in healthy human at 10 mg/kg, iv once daily for 3 days measured at 24 after start of infusion; assay type: ADME, organism-based; parameters: dose 10 mg/kg, route intravenous; conditions: in vivo, read-out: CLss (converted); summary of the method: as §3
Mus musculus = assay: fAUC (0 to 24) in mouse pneumonia model at 40 mg/kg; assay type: ADME, organism-based; parameters: dose 40 mg/kg; conditions: in vivo
[27] = AUC (0 to 24) in epithelial lining fluid of healthy human at 10 mg/kg, iv once daily for 3 days; assay type: ADME, organism-based; parameters: time < 24 hr, dose 10 mg/kg, route intravenous; conditions: in vivo, 24 h
[28] = Drug level in alveolar macrophage of healthy human undergoing fiber-optic bronchoscopy at 10 mg/kg, iv once daily for 3 days measured at 8 hrs after start of infusion by validated liquid chromatography; assay type: ADME, organism-based; parameters: dose 10 mg/kg, route intravenous; conditions: alveolar macrophages, read-out: Drug uptake
Streptococcus pneumoniae [29] = assay: Antibacterial activity against Streptococcus pneumoniae
Staphylococcus aureus [30] = assay: Antibacterial activity against methicillin-susceptible Staphylococcus aureus; assay type: functional; summary of the method: as §4
Homo sapiens [31] = assay: Toxicity in healthy human assessed as pulmonar infection at 10 mg/kg, iv once daily for 3 days; assay type: organism-based; parameters: dose 10 mg/kg, route intravenous; conditions: in vivo, 72 h
[32] = Tmax in healthy human at 10 mg/kg, iv once daily for 3 days measured at 24 after start of infusion; assay type: ADME, organism-based; parameters: dose 10 mg/kg, route intravenous; conditions: in vivo; summary of the method: as §3

## CN[C@H](CC(C)C)C(=O)N[C@H]1C(=O)N[C@@H](CC(N)=O)C(=O)N[C@H]2C(=O)N[C@H]3C(=O)N[C@H](C(=O)N[C@H](C(=O)O)c4cc(O)cc(O)c4-c4cc3ccc4O)[C@H](O)c3ccc(c(Cl)c3)Oc3cc2cc(c3O[C@@H]2O[C@H](CO)[C@@H](O)[C@H](O)[C@H]2O[C@H]2C[C@](C)(N)[C@H](O)[C@H](C)O2)Oc2ccc(cc2Cl)[C@H]1O
Staphylococcus aureus [1]
  Activity: Active
Streptococcus pneumoniae [2]
  Activity: Active

## CCCCCCCCCC(=O)N[C@@H](Cc1c[nH]c2ccccc12)C(=O)N[C@H](CC(N)=O)C(=O)N[C@@H](CC(=O)O)C(=O)N[C@@H]1C(=O)NCC(=O)N[C@@H](CCCN)C(=O)N[C@@H](CC(=O)O)C(=O)N[C@H](C)C(=O)N[C@@H](CC(=O)O)C(=O)NCC(=O)N[C@H](CO)C(=O)N[C@@H]([C@H](C)CC(=O)O)C(=O)N[C@@H](CC(=O)c2ccccc2N)C(=O)O[C@@H]1C
Streptococcus pneumoniae [3]
  Activity: inactive
Staphylococcus aureus [4]
  Ratio: 32
Staphylococcus aureus [5]
  Activity: inactive
Streptococcus pneumoniae [6]
  Ratio: 128

## CO/N=C(\C(=O)N[C@@H]1C(=O)N2C(C(=O)O)=C(CSc3nc(=O)c(O)nn3C)CS[C@H]12)c1csc(N)n1
Staphylococcus aureus [1]
  Activity: Active
Streptococcus pneumoniae [2]
  Activity: Active

## CCCCCCCCCCNCCN[C@@]1(C)C[C@H](O[C@H]2[C@H](Oc3c4cc5cc3Oc3ccc(cc3Cl)[C@@H](O)[C@@H](NC(=O)[C@@H](CC(C)C)NC)C(=O)N[C@@H](CC(N)=O)C(=O)N[C@H]5C(=O)N[C@H]3C(=O)N[C@H](C(=O)N[C@H](C(=O)O)c5cc(O)c(CNCP(=O)(O)O)c(O)c5-c5cc3ccc5O)[C@H](O)c3ccc(c(Cl)c3)O4)O[C@H](CO)[C@@H](O)[C@@H]2O)O[C@@H](C)[C@H]1O [TELAVANCIN]
[7]
  concentration at 8 h: 3700 ng/mL
[8]
  concentration at 12 h: 22900 ng/mL
[9]
  Cmax: 116000 ng/mL
[10]
  concentration at 24 h: 900 ng/mL
Homo sapiens [11]
  Activity: Non-toxic
Staphylococcus aureus [1]
  Activity: Active
Streptococcus pneumoniae [12]
  MIC90: 0.03 µg/mL (≈ 0.0171 µM)
Homo sapiens [13]
  Activity: Non-toxic
[14]
  Kp at 12 h: 1.93
Homo sapiens [15]
  Activity: Non-toxic
[16]
  half-life: 7.41 h
[17]
  concentration at 72 h: 8110 ng/mL
[18]
  concentration at 24 h: 7280 ng/mL
Homo sapiens [19]
  fraction unbound at 72 h: 0.1
Staphylococcus aureus [20]
  MIC90: 0.5 µg/mL (≈ 0.285 µM)
[21]
  concentration at 72 h: 42000 ng/mL
Streptococcus pneumoniae [2]
  Activity: Active
[22]
  MRT: 9.42 h
[23]
  Kp at 24 h: 6.67
Staphylococcus aureus [24]
  Activity: 0.5 µg/mL
[25]
  concentration at 72 h: 45000 ng/mL
[26]
  clearance: 0.217 mL/min/kg
Mus musculus
  fAUC: 52.3 µg/h/mL
[27]
  AUC: 45 µg/h/mL
[28]
  concentration at 8 h: 19000 ng/mL
Streptococcus pneumoniae [29]
  MIC90: 0.03 µg/mL (≈ 0.0171 µM)
Staphylococcus aureus [30]
  MIC90: 0.5 µg/mL (≈ 0.285 µM)
Homo sapiens [31]
  Activity: Non-toxic
[32]
  Tmax: 1 h
